In ChEMBL document CHEMBL4229391, “Divergent synthesis of thapsigargin analogs” (Bioorg Med Chem Lett, 2018):

What was measured:
Assay type in all cases: cell-based
HeLa [1] = assay: Inhibition of SERCA in human HeLa cells assessed as increase in cytosolic calcium level at 3.81 x 10^-11M measured over 300 secs by Fluo-4 NW dye based FLIPR analysis relative to control
Outline: (§1)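 HeLa cells were seeded at 25,000/well in MEM + 10% FBS and grown overnight at 37°C, 5% CO2. They were loaded with Fluo-4 NW (30 min at 37°C, then 30 min at RT). Compound was added in HBSS/20 mM HEPES, one point of a 10-point in-assay range (10 uM – 38 pM). Fluorescence (ex 470-495, em 515-575 nm) was read for 300 s. Peak signal was normalized to thapsigargin (=100%) and buffer (0.2% DMSO) controls.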

HeLa [2] = assay: Inhibition of SERCA in human HeLa cells assessed as increase in cytosolic calcium level at 1.56 x 10^-7M measured over 300 secs by Fluo-4 NW dye based FLIPR analysis relative to control; outline: as §1
HeLa [3] = assay: Inhibition of SERCA in human HeLa cells assessed as increase in cytosolic calcium level at 3.91 x 10^-8M measured over 300 secs by Fluo-4 NW dye based FLIPR analysis relative to control; outline: as §1
HeLa [4] = assay: Inhibition of SERCA in human HeLa cells assessed as increase in cytosolic calcium level at 6.25 x 10^-7M measured over 300 secs by Fluo-4 NW dye based FLIPR analysis relative to control; outline: as §1
HeLa [5] = assay: Inhibition of SERCA in human HeLa cells assessed as increase in cytosolic calcium level at 2.50 x 10^-6M measured over 300 secs by Fluo-4 NW dye based FLIPR analysis relative to control; outline: as §1
[6] = Inhibition of SERCA in human HeLa cells assessed as increase in cytosolic calcium level measured over 300 secs by Fluo-4 NW dye based FLIPR analysis
Outline: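 Fluo-4 NW-loaded HeLa cells (25,000/well, overnight culture in MEM/10% FBS) received 10-point titrations (10 uM – 38 pM in-assay) in HBSS/20 mM HEPES. Fluorescence was recorded for 300 s. Peak signals, normalized to thapsigargin and 0.2% DMSO buffer controls, were fitted to a log agonist-response model. The midpoint concentration is reported as IC50. Values are mean ± SD of three independent determinations, each run in duplicate.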

HeLa [7] = assay: Inhibition of SERCA in human HeLa cells assessed as increase in cytosolic calcium level at 1.00 x 10^-5M measured over 300 secs by Fluo-4 NW dye based FLIPR analysis relative to control; outline: as §1
HeLa [8] = assay: Inhibition of SERCA in human HeLa cells assessed as increase in cytosolic calcium level at 6.10 x 10^-10M measured over 300 secs by Fluo-4 NW dye based FLIPR analysis relative to control
Outline: (§2)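 HeLa cells seeded at 25,000/well in MEM + 10% FBS and kept overnight at 37°C, 5% CO2. They were loaded with FLUO-4 NW (30 min 37°C, then 30 min RT) in HBSS/20 mM HEPES. Compounds were added from DMSO in a 10-point titration (in-assay 10 uM–38 pM). Fluorescence (ex 470-495, em 515-575 nm) was read 300 s. Signal maxima were normalized to thapsigargin (100%) and buffer/0.2% DMSO controls. Three independent runs in duplicate.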

HeLa [9] = assay: Inhibition of SERCA in human HeLa cells assessed as increase in cytosolic calcium level at 1.53 x 10^-10M measured over 300 secs by Fluo-4 NW dye based FLIPR analysis relative to control; outline: as §2
HeLa [10] = assay: Inhibition of SERCA in human HeLa cells assessed as increase in cytosolic calcium level at 9.77 x 10^-9M measured over 300 secs by Fluo-4 NW dye based FLIPR analysis relative to control; outline: as §2
HeLa [11] = assay: Inhibition of SERCA in human HeLa cells assessed as increase in cytosolic calcium level at 2.44 x 10^-9M measured over 300 secs by Fluo-4 NW dye based FLIPR analysis relative to control; outline: as §2

Structure (SMILES)	IC50 [6]	inhibition (HeLa [1])	inhibition (HeLa [2])	inhibition (HeLa [3])	inhibition (HeLa [4])	inhibition (HeLa [5])	inhibition (HeLa [7])	inhibition (HeLa [8])	inhibition (HeLa [9])	inhibition (HeLa [10])	inhibition (HeLa [11])
C/C=C(/C)C(=O)O[C@H]1C(C)=C2[C@H]([C@@H]1OC(=O)CCCCC)[C@@](C)(OC(C)=O)C[C@H](OC(=O)CCC)[C@@]1(O)[C@H]2OC(=O)[C@@]1(C)O	73 to 90 nM	-2.5 to 2%	64.9 to 94.4%	5.8 to 30.7%	90.8 to 104%	91.1 to 105%	86.6 to 100%	-4.6 to 4.1%	-2.1 to 3.5%	-2.2 to 7.9%	-5.9 to 4.6%
CCCCCCCC(=O)O[C@H]1[C@H]2C(=C(C)[C@@H]1OC(=O)[C@H](C)CC)[C@@H]1OC(=O)[C@@](C)(O)[C@@]1(O)[C@@H](OC(=O)CCC)C[C@]2(C)OC(C)=O	57.7 to 104 nM	-0.7 to 2.6%	71.9 to 87.8%	8.1 to 45.8%	91.7 to 104%	88.1 to 106%	87.4 to 108%	-0.7 to 1.9%	-4.3 to 1.5%	1 to 7.1%	-1.6 to 3.6%
C/C=C(/C)C(=O)O[C@H]1C(C)=C2[C@H]([C@@H]1OC(=O)CCCCCCC)[C@@](C)(OC(C)=O)C[C@H](OC(=O)CCC)[C@@]1(O)[C@H]2OC(=O)[C@@]1(C)O [THAPSIGARGIN]	28.5 to 51 nM	-2.3 to 2.9%	67.6 to 103%	37.6 to 75.1%	90.4 to 109%	92.9 to 105%	89 to 107%	-5 to 0.6%	-1.7 to 0.1%	-2.7 to 10.5%	-4.1 to 1.4%

Further lines, with some results ahead:

IC50 [6]	Structure (SMILES)	inhibition (HeLa [1])	inhibition (HeLa [2])	inhibition (HeLa [3])	inhibition (HeLa [4])	inhibition (HeLa [5])	inhibition (HeLa [7])	inhibition (HeLa [8])	inhibition (HeLa [9])	inhibition (HeLa [10])	inhibition (HeLa [11])
71.5 to 117 nM	CCCCCCCC(=O)O[C@H]1[C@H]2C(=C(C)[C@@H]1OC(=O)c1cccs1)[C@@H]1OC(=O)[C@@](C)(O)[C@@]1(O)[C@@H](OC(=O)CCC)C[C@]2(C)OC(C)=O	-5.9 to 0.6%	52.4 to 84.4%	-7.5 to 25.7%	68.8 to 103%	79.6 to 105%	92.9 to 102%				
220 to 298 nM	C/C=C(/C)C(=O)O[C@H]1C(C)=C2[C@H]([C@@H]1OC(=O)CCCCCCC)[C@@](C)(OC(C)=O)C[C@H](OC(=O)[C@@H](C)CC)[C@@]1(O)[C@H]2OC(=O)[C@@]1(C)O	-2.2 to 2.4%	6.2 to 40.9%	2.9 to 27.6%	88.4 to 101%	91.1 to 109%	89.4 to 110%	-3.2 to 2.2%	-4.2 to 2.5%	-1.3 to 3.8%	-1.6 to 2.8%
310 to 576 nM	CCCCCCCC(=O)O[C@H]1[C@H]2C(=C(C)[C@@H]1OC(=O)CC(C)C)[C@@H]1OC(=O)[C@@](C)(O)[C@@]1(O)[C@@H](OC(=O)CCC)C[C@]2(C)OC(C)=O	-8 to 21.4%			40.2 to 84.1%	72.4 to 91.7%	89.7 to 96.6%				
204 to 268 nM	C/C=C(/C)C(=O)O[C@@H]1C[C@H]2C(=C1C)[C@@H]1OC(=O)[C@@](C)(O)[C@@]1(O)[C@@H](OC(=O)C=C(C)C)C[C@]2(C)OC(C)=O	-2 to 1.7%	12.1 to 55.6%	-1.7 to 10.7%	65.5 to 94.1%	87.1 to 102%	92 to 102%	-3 to 3.3%	-3.3 to 2.6%	-4.7 to 4.6%	-3.4 to 4.1%
30 to 119 nM	CCCCCCCC(=O)O[C@H]1[C@H]2C(=C(C)[C@@H]1OC(=O)c1sccc1C)[C@@H]1OC(=O)[C@@](C)(O)[C@@]1(O)[C@@H](OC(=O)CCC)C[C@]2(C)OC(C)=O	-2.2 to 3.1%	57 to 99.4%	-6.6 to 60.1%	83.7 to 102%	86.7 to 101%	92 to 101%	-4.2 to 0.8%	-2.6 to 0.5%	-6.6 to 10%	-7.7 to 1.6%
